Test results taken from ChEMBL document CHEMBL1649269, “In vitro activities of three new dihydrofolate reductase inhibitors against clinical isolates of gram-positive bacteria” (2009).
Converted amounts (≈) assume the structure as drawn.

How the values were obtained:
Staphylococcus aureus [1] = assay: Antimicrobial activity against methicillin-sensitive Staphylococcus aureus by agar dilution method; assay type: functional
Summary of the method: (§1)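 MICs against clinical MRSA or MSSA isolates by CLSI agar dilution, with S. aureus ATCC 29213 as control strain. Percentage of susceptible isolates was calculated from the MICs using CLSI breakpoints.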

Staphylococcus aureus [2] = assay: Antimicrobial activity against methicillin-sensitive Staphylococcus aureus assessed as susceptible isolates by agar dilution method; assay type: functional; summary of the method: as §1
Staphylococcus aureus [3] = assay: Antimicrobial activity against methicillin-resistant Staphylococcus aureus by agar dilution method; assay type: functional; summary of the method: as §1
Staphylococcus aureus [4] = assay: Antimicrobial activity against Heterovancomycin-resistant Staphylococcus aureus by agar dilution method; assay type: functional
Summary of the method: (§2)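 Clinical S. aureus isolates classed as hVISA or VISA by population analysis profiling. MICs by CLSI agar dilution, with S. aureus ATCC 29213 as control strain.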

Staphylococcus aureus [5] = assay: Antimicrobial activity against Heterovancomycin-resistant Staphylococcus aureus assessed as susceptible isolates by agar dilution method; assay type: functional
Staphylococcus aureus [6] = assay: Antimicrobial activity against vancomycin-resistant Staphylococcus aureus by agar dilution method; assay type: functional; summary of the method: as §2
Staphylococcus aureus [7] = assay: Antimicrobial activity against vancomycin-resistant Staphylococcus aureus assessed as susceptible isolates by agar dilution method; assay type: functional
Staphylococcus [8] = assay: Antimicrobial activity against Coagulase-negative Staphylococcus by agar dilution method; assay type: functional
Summary of the method: (§3)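 CLSI agar dilution MIC testing of clinical isolates of staphylococci and Listeria. S. aureus ATCC 29213 and S. pneumoniae ATCC 49619 served as control strains. The percentage of susceptible isolates was calculated from CLSI breakpoints.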

Staphylococcus [9] = assay: Antimicrobial activity against Coagulase-negative Staphylococcus assessed as susceptible isolates by agar dilution method; assay type: functional; summary of the method: as §3
[10] = system: Streptococcus sp. 'group A'; assay: Antimicrobial activity against Group A Streptococcus by agar dilution method; assay type: functional
Summary of the method: (§4)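 Clinical isolates of beta-hemolytic streptococci, S. mitis and S. pneumoniae were tested by CLSI methodology, with Mueller-Hinton medium supplemented with 5% lysed horse blood. S. aureus ATCC 29213 and S. pneumoniae ATCC 49619 served as control strains. The percentage of susceptible isolates was derived from CLSI breakpoints.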

[11] = system: Streptococcus sp. 'group A'; assay: Antimicrobial activity against Group A Streptococcus assessed as susceptible isolates by agar dilution method; assay type: functional; summary of the method: as §4
[12] = system: Streptococcus sp. 'group B'; assay: Antimicrobial activity against Group B Streptococcus by agar dilution method; assay type: functional; summary of the method: as §4
[13] = system: Streptococcus sp. 'group B'; assay: Antimicrobial activity against Group B Streptococcus assessed as susceptible isolates by agar dilution method; assay type: functional; summary of the method: as §4
[14] = Antimicrobial activity against Group C Streptococcus by agar dilution method; assay type: functional; settings: Streptococcus sp. 'group C'; summary of the method: as §4
[15] = Antimicrobial activity against Group C Streptococcus assessed as susceptible isolates by agar dilution method; assay type: functional, Streptococcus sp. 'group C'; summary of the method: as §4
[16] = Antimicrobial activity against Group G Streptococcus by agar dilution method; assay type: functional; settings: Streptococcus sp. 'group G'; summary of the method: as §4
[17] = Antimicrobial activity against Group G Streptococcus assessed as susceptible isolates by agar dilution method; assay type: functional, Streptococcus sp. 'group G'; summary of the method: as §4
Streptococcus pneumoniae [18] = assay: Antimicrobial activity against Streptococcus pneumoniae by agar dilution method; assay type: functional; summary of the method: as §4
Corynebacterium sp. = assay: Antimicrobial activity against Corynebacterium spp. by agar dilution method; assay type: functional
Listeria monocytogenes = assay: Antimicrobial activity against Listeria monocytogenes by agar dilution method; assay type: functional; summary of the method: as §3
Streptococcus mitis = assay: Antimicrobial activity against Streptococcus mitis by broth dilution method
Streptococcus pneumoniae [19] = assay: Antimicrobial activity against Streptococcus pneumoniae assessed as susceptible isolates by agar dilution method; assay type: functional; summary of the method: as §4

| SMILES | MIC50 (Staphylococcus aureus [1]) [µg/mL] | MIC90 (Staphylococcus aureus [1]) [µg/mL] | Activity (Staphylococcus aureus [2]) [%] | MIC50 (Staphylococcus aureus [3]) [µg/mL] | MIC90 (Staphylococcus aureus [3]) [µg/mL] | MIC50 (Staphylococcus aureus [4]) [µg/mL] | MIC90 (Staphylococcus aureus [4]) [µg/mL] | MIC50 (Staphylococcus aureus [6]) [µg/mL] | MIC90 (Staphylococcus aureus [6]) [µg/mL] | MIC50 (Staphylococcus [8]) [µg/mL] | MIC90 (Staphylococcus [8]) [µg/mL] | Activity (Staphylococcus [9]) [%] | MIC50 [10] [µg/mL] | MIC90 [10] [µg/mL] | Activity [11] [%] | MIC [12] [µg/mL] | MIC50 [12] [µg/mL] | MIC90 [12] [µg/mL] | Activity [13] [%] | MIC50 [14] [µg/mL] | other results |
| --- | --- | --- | --- | --- | --- | --- | --- | --- | --- | --- | --- | --- | --- | --- | --- | --- | --- | --- | --- | --- | --- |
| CCCCCCCCCC(=O)N[C@@H](Cc1c[nH]c2ccccc12)C(=O)N[C@H](CC(N)=O)C(=O)N[C@@H](CC(=O)O)C(=O)N[C@@H]1C(=O)NCC(=O)N[C@@H](CCCN)C(=O)N[C@@H](CC(=O)O)C(=O)N[C@H](C)C(=O)N[C@@H](CC(=O)O)C(=O)NCC(=O)N[C@H](CO)C(=O)N[C@@H]([C@H](C)CC(=O)O)C(=O)N[C@@H](CC(=O)c2ccccc2N)C(=O)O[C@@H]1C | 0.25 (≈ 0.154 µM) | 0.25 (≈ 0.154 µM) | 100 | 0.12 (≈ 0.074 µM) | 0.25 (≈ 0.154 µM) | 0.5 (≈ 0.309 µM) | 0.5 (≈ 0.309 µM) | 1 (≈ 0.617 µM) | 2 (≈ 1.23 µM) | 0.25 (≈ 0.154 µM) | 0.5 (≈ 0.309 µM) | 100 | 0.015 (≈ 0.00926 µM) | 0.03 (≈ 0.0185 µM) | 100 | 0.015 (≈ 0.00926 µM) | 0.015 (≈ 0.00926 µM) | 0.06 (≈ 0.037 µM) | 100 | 0.03 (≈ 0.0185 µM) | MIC (Staphylococcus aureus [3]): 0.12 µg/mL (≈ 0.074 µM); Activity (Staphylococcus aureus [5]): 96%; Activity (Staphylococcus aureus [7]): 71%; MIC [10]: 0.015 µg/mL (≈ 0.00926 µM); MIC90 [14]: 0.12 µg/mL (≈ 0.074 µM); Activity [15]: 100%; MIC [16]: 0.015 µg/mL (≈ 0.00926 µM); MIC50 [16]: 0.015 µg/mL (≈ 0.00926 µM); MIC90 [16]: 0.03 µg/mL (≈ 0.0185 µM); Activity [17]: 100%; MIC50 (Streptococcus pneumoniae [18]): 0.06 µg/mL (≈ 0.037 µM); MIC90 (Streptococcus pneumoniae [18]): 0.12 µg/mL (≈ 0.074 µM); MIC50 (Corynebacterium sp.): 0.06 µg/mL (≈ 0.037 µM); MIC90 (Corynebacterium sp.): 0.12 µg/mL (≈ 0.074 µM); MIC50 (Listeria monocytogenes): 1 µg/mL (≈ 0.617 µM); MIC90 (Listeria monocytogenes): 2 µg/mL (≈ 1.23 µM); MIC (Streptococcus mitis): 0.006 µg/mL (≈ 0.0037 µM); MIC50 (Streptococcus mitis): 0.25 µg/mL (≈ 0.154 µM) |
| CC(=O)NC[C@H]1CN(c2ccc(N3CCOCC3)c(F)c2)C(=O)O1 [LINEZOLID] | 2 (≈ 5.93 µM) | 2 (≈ 5.93 µM) | 100 | 2 (≈ 5.93 µM) | 2 (≈ 5.93 µM) | 1 (≈ 2.96 µM) | 2 (≈ 5.93 µM) | 1 (≈ 2.96 µM) | 2 (≈ 5.93 µM) | 1 (≈ 2.96 µM) | 2 (≈ 5.93 µM) | 100 | 1 (≈ 2.96 µM) | 1 (≈ 2.96 µM) | 100 | 1 (≈ 2.96 µM) | 1 (≈ 2.96 µM) | 2 (≈ 5.93 µM) | 100 | 1 (≈ 2.96 µM) | MIC (Staphylococcus aureus [4]): 1 µg/mL (≈ 2.96 µM); MIC [14]: 1 µg/mL (≈ 2.96 µM); MIC90 [14]: 2 µg/mL (≈ 5.93 µM); Activity [15]: 100%; MIC50 [16]: 2 µg/mL (≈ 5.93 µM); MIC90 [16]: 2 µg/mL (≈ 5.93 µM); Activity [17]: 100%; MIC50 (Streptococcus pneumoniae [18]): 1 µg/mL (≈ 2.96 µM); MIC90 (Streptococcus pneumoniae [18]): 2 µg/mL (≈ 5.93 µM); Activity (Streptococcus pneumoniae [19]): 100%; MIC50 (Corynebacterium sp.): 0.06 µg/mL (≈ 0.178 µM); MIC90 (Corynebacterium sp.): 0.12 µg/mL (≈ 0.356 µM); MIC (Listeria monocytogenes): 2 µg/mL (≈ 5.93 µM); MIC50 (Listeria monocytogenes): 2 µg/mL (≈ 5.93 µM); MIC90 (Listeria monocytogenes): 2 µg/mL (≈ 5.93 µM); MIC50 (Streptococcus mitis): 1 µg/mL (≈ 2.96 µM) |
